Results as given in ChEMBL document CHEMBL1148668, “The identification of pyrimidine-diazabicyclo[3.3.0]octane derivatives as 5-HT2C receptor agonists” (Bioorg Med Chem Lett, 2006).
Activity calls are given as the source filed them. No cut-off for these calls is given here.

What was measured:
[1] = target: T1, 5-hydroxytryptamine receptor 2C (Homo sapiens, UniProt P28335); assay: Induction of 5HT2C receptor mediated increase in intracellular calcium concentration in HEK293 cells; type: functional, cell-based
T1 sequence (P28335 whole entry): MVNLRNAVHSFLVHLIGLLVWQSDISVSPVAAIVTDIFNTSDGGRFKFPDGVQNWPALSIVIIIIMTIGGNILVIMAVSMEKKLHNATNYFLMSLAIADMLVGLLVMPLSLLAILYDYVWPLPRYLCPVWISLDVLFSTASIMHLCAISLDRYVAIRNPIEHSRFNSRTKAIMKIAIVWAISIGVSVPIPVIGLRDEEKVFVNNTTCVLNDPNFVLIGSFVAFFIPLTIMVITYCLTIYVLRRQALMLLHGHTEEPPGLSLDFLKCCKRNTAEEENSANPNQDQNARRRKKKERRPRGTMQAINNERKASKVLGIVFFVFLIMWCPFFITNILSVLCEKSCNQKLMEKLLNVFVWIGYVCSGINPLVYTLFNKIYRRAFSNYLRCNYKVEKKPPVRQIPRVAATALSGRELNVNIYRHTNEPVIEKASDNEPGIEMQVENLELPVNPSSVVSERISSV
Procedure, shortened: (§1)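 Recombinant cell lines stably expressed the respective 5-HT2 receptor subtype. Agonist-induced rises in intracellular calcium were read with a fluorescence-based assay.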

[2] = target: 5-hydroxytryptamine receptor 2B (Homo sapiens, UniProt P41595); assay: Induction of 5HT2B receptor mediated increase in intracellular calcium concentration in CHO cells; type: functional, cell-based; procedure, shortened: as §1
[3] = target: 5-hydroxytryptamine receptor 2A (Homo sapiens, UniProt P28223); assay: Induction of 5HT2A receptor mediated increase in intracellular calcium concentration in CHO cells; type: functional, cell-based; procedure, shortened: as §1
[4] = Brain to plasma AUC ratio in rat at 1.2 mg/kg, iv; type: ADME, organism-based; set-up: dose 1.2 mg/kg, route intravenous; details: brain and plasma, read-out: Ratio AUC
Procedure, shortened: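 Brain exposure was taken from cortex tissue. The ratio is AUC in cortex divided by AUC in plasma, after a single intravenous dose in rat.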

[5] = Clearance in rat at 1.2 mg/kg, iv; type: ADME, organism-based; set-up: dose 1.2 mg/kg, route intravenous; details: in vivo
[6] = Half life in rat at 1.2 mg/kg, iv; type: ADME, organism-based; set-up: dose 1.2 mg/kg, route intravenous; details: in vivo
[7] = Oral bioavailability in rat at 10.6 mg/kg, po; type: ADME, organism-based; details: in vivo
[8] = tested on: Rattus norvegicus; assay: Reduction in food consumption in Sprague-Dawley rat at 20 mg/kg, ip after 4 hrs; type: functional, organism-based; set-up: dose 20 mg/kg
Procedure, shortened: (§2)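 Male Sprague–Dawley rats, n = 10/group, were given vehicle, fenfluramine (positive control) or test compound intraperitoneally about 30 min before onset of the 12 h dark cycle. This was a 24 h acute feeding study, with food consumption recorded at 4 and 24 h.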

[9] = tested on: Rattus norvegicus; assay: Reduction in food consumption in Sprague-Dawley rat at 20 mg/kg, ip after 24 hrs; type: functional, organism-based; set-up: dose 20 mg/kg; procedure, shortened: as §2
[10] = tested on: Rattus norvegicus; assay: Reduction in food consumption in ip dosed Sprague-Dawley rat; type: functional, organism-based; procedure, shortened: as §2

5-hydroxytryptamine receptor 2A, sequence (P28223 whole entry): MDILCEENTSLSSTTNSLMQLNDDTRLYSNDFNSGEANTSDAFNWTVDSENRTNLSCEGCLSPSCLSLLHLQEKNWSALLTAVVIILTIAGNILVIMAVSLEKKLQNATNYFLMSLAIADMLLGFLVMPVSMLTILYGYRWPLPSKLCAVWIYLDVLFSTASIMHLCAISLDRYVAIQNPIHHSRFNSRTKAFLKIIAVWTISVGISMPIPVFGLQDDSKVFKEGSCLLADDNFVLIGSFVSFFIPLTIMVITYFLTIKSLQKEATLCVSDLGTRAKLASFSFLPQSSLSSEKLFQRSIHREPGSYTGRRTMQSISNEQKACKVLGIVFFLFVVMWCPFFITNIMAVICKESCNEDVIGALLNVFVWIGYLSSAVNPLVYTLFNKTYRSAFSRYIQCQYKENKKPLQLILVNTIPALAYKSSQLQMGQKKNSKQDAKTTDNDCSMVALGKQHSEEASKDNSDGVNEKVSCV
5-hydroxytryptamine receptor 2B, sequence (P41595 whole entry): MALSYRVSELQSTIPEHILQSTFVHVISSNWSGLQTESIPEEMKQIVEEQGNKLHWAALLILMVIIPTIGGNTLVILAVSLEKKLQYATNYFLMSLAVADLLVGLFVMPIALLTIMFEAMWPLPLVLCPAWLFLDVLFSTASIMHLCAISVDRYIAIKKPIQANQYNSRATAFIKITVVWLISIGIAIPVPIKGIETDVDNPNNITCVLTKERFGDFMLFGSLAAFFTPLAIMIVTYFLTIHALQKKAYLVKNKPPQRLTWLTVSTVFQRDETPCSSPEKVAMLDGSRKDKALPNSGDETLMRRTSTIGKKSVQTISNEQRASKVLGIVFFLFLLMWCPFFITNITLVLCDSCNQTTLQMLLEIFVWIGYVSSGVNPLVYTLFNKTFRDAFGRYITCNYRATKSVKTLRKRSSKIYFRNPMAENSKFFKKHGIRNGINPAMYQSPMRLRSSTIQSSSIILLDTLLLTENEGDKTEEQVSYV

Compound `Clc1ccc(Cl)c(-c2ccnc(N3C[C@@H]4CCN[C@@H]4C3)n2)c1` has an EC50 [1] of over 20000 nM.

Work on `FC(F)(F)c1ccnc(N2CC[C@@H]3CNC[C@@H]32)n1` yielded an EC50 [1] of 519 nM.

Work on `Clc1ccc(Cl)c(-c2ccnc(N3CC[C@H]4CNC[C@H]43)n2)c1` yielded an EC50 [1] of over 1000 nM.

Compound `C[C@H]1C[C@H]2CNC[C@H]2N1c1nccc(C(F)(F)F)n1` has an EC50 [1] of 22 nM, an EC50 [2] of 151 nM and an EC50 [3] of 40 nM.

With `FC(F)(F)c1cccc([C@H]2CC[C@H]3CNC[C@H]32)c1` the EC50 [1] was 420 nM, the EC50 [2] was 187 nM and the EC50 [3] was 1080 nM.

Work on `Clc1cccc(N2CC[C@H]3CNC[C@H]32)c1` yielded an EC50 [1] of 503 nM, an EC50 [2] of 59 nM and an EC50 [3] of 416 nM.

For `Fc1ccc(F)c(-c2ccnc(N3C[C@@H]4CCN[C@@H]4C3)n2)c1`, the EC50 [1] was over 20000 nM.

Compound `C[C@@H]1C[C@H]2CNC[C@H]2N1c1nccc(C(F)(F)F)n1` has an EC50 [1] of 57 nM, an EC50 [2] of 48 nM and an EC50 [3] of 25 nM.

In the case of `Fc1ccc(F)c(-c2ccnc(N3CC[C@H]4CNC[C@H]43)n2)c1`, the EC50 [1] is reported as over 1000 nM.

In the case of `FC(F)(F)c1ccnc(N2CC[C@H]3CNC[C@H]32)n1`, the Kp [4] is reported as 14.5, the clearance [5] is reported as 6.71 mL/min/kg and the half-life [6] is reported as 1.1 h. The bioavailability [7] was 6%, the Activity [8] was “Active” and the Activity [9] was “Active”. For the same compound, the Activity [10] was “Dose-dependent effect”, the EC50 [1] was 23 nM and the EC50 [2] was 62 nM. For the same compound, the EC50 [3] was 116 nM.

Work on `FC(F)(F)c1cccc(N2CC[C@H]3CNC[C@H]32)c1` yielded an EC50 [1] of 103 nM, an EC50 [2] of 65 nM and an EC50 [3] of 168 nM.

With `FC(F)(F)c1ccnc(N2C[C@@H]3CCN[C@@H]3C2)n1` the EC50 [1] was over 20000 nM.

`FC(F)(F)c1ccnc(N2CCC3CNCC32)n1` (racemic) gave an EC50 [1] of 180 nM, an EC50 [2] of 320 nM and an EC50 [3] of 220 nM.

For `Fc1cccc(N2CC[C@H]3CNC[C@H]32)c1`, the EC50 [1] was 319 nM, the EC50 [2] was 108 nM and the EC50 [3] was 1120 nM.
